From ChEMBL document CHEMBL1151746, “Antitumor agents 6. Synthesis, structure-activity relationships, and biological evaluation of spiro[imidazolidine-4,3'-thieno[2,3-g]quinoline]-tetraones and spiro[thieno[2,3-g]quinoline-3,5'-[1,2,4]triazinane]-tetraones with potent antiproliferative activity” (J Med Chem, 2008) come the findings set out here.

For one assay, the system named is MT4. Nature of the assay: Antiproliferative activity against human MT4 cells after 96 hrs by MTT assay. It counts as functional, cell-based. Conditions: Homo sapiens, MT4, 96 h. In outline:
(§1)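 Exponentially growing cells in RPMI 1640 with 10% FCS were resuspended at 1 × 10⁵ cells/mL in RPMI containing serial dilutions of compound (DMSO solution at 200 µM, diluted in medium). After 96 h at 37 °C, viability was read by MTT. Growth was taken as % of untreated controls, which grew at least three rounds. IC50 came from linear regression, as the mean of three independent determinations.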

Another assay has as its system HT-29. Nature of the assay: Antiproliferative activity against human HT-29 cells after 96 hrs by MTT assay. Format: functional, cell-based. Conditions: Homo sapiens, HT-29, 96 h. The essentials: (§2)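 Solid-tumor cells in their specific media with 10% FCS were seeded at 5 × 10⁴ cells/mL and left to adhere 16 h. Serially diluted compound was then added (DMSO solution at 200 µM, diluted in medium). MTT viability was read 4 days later. IC50 came from linear regression against untreated controls, which grew at least three rounds, as the mean of three independent determinations.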
In general terms: Formazan colour is commonly taken as a measure of viable cells.

For another assay, the system named is CCRF-CEM. Put plainly: Antiproliferative activity against human CCRF-CEM cells after 96 hrs by MTT assay. Format: functional, cell-based. The essentials: as §1
A further assay relates to CCRF-SB. Put plainly: Antiproliferative activity against human CCRF-SB cells after 96 hrs by MTT assay. It counts as functional, cell-based. In outline: as §1
For another assay, the system named is MCF7. Nature of the assay: Antiproliferative activity against human MCF7 cells after 96 hrs by MTT assay. It counts as functional, cell-based. The following applies: MCF7, 96 h. The essentials: as §2
For a further assay, the system named is HeLa. Put plainly: Antiproliferative activity against human HeLa cells after 96 hrs by MTT assay. It counts as functional, cell-based. In outline:
as §2

A further assay concerns ACHN. Nature of the assay: Antiproliferative activity against human ACHN cells after 96 hrs by MTT assay. Format: functional, cell-based. In outline: as §2
The next assay concerns SF-268. Nature of the assay: Antiproliferative activity against human SF-268 cells after 96 hrs by MTT assay. Format: functional, cell-based. The following applies: SF-268, 96 h. In outline:
as §2

For the next assay, the system named is XF498. Nature of the assay: Antiproliferative activity against human XF498 cells after 96 hrs by MTT assay. The following applies: XF498, 96 h. Format: functional, cell-based. The essentials:
as §2

The subject of a further assay is MRC5. Nature of the assay: Antiproliferative activity against human MRC5 cells after 96 hrs by MTT assay. Format: cell-based. Conditions: MRC5, 96 h. The essentials:
as §1

Assay [1] deals with DNA topoisomerase 2-alpha (Homo sapiens) (UniProt P11388). Put plainly: Inhibition of DNA topoisomerase 2-mediated negatively supercoiled pBR322 relaxation.
DNA topoisomerase 2-alpha (Homo sapiens), sequence (P11388 whole entry): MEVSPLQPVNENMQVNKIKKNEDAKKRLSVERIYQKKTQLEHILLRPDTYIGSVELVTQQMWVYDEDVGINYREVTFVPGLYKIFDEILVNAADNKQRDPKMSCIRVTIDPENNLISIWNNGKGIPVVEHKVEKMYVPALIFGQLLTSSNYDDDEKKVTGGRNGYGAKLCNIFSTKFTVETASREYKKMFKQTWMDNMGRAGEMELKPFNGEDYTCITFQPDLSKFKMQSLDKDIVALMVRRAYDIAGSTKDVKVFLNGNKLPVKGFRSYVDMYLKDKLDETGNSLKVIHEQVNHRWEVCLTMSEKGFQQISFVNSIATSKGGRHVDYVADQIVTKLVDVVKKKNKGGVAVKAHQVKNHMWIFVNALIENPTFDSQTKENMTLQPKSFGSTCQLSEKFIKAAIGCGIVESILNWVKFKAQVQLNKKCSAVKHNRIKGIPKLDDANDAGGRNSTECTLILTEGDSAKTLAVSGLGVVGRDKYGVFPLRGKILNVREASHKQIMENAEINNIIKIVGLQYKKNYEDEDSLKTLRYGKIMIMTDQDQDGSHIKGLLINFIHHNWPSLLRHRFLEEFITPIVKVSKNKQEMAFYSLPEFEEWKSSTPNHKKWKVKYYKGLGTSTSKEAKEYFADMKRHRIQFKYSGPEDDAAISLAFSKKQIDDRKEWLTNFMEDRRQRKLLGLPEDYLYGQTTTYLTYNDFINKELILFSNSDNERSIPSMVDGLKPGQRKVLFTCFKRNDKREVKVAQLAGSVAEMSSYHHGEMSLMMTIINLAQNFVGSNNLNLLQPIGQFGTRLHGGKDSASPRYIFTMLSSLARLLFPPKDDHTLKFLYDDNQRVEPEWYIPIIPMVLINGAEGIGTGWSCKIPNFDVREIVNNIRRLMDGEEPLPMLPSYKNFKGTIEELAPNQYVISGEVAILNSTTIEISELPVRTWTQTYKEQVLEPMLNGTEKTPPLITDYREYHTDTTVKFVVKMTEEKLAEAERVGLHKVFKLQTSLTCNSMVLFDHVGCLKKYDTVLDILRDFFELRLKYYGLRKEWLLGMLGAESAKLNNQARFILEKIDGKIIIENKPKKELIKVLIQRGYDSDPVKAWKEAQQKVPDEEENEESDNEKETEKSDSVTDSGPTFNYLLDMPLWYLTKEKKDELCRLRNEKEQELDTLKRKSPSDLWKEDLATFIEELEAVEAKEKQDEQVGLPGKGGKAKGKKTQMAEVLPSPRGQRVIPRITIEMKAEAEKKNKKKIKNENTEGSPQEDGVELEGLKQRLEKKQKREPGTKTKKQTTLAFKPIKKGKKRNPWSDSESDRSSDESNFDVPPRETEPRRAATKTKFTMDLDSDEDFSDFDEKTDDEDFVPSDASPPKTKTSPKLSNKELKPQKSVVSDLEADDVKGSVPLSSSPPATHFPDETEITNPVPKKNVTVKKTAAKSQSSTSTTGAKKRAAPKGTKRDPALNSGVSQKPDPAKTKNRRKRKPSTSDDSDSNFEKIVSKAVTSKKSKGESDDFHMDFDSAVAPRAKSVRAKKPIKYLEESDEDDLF

In the case of `O=C1C2=C(C(=O)c3ncccc31)C1(CS2)NC(=O)N(c2ccc(Cl)cc2)C1=O` (racemic), the IC50 was found to be 10 nM in the assay with MT4; 2 nM in the assay with HT-29; 10 nM with CCRF-CEM; 10 nM with CCRF-SB; 4 nM in the assay on MCF7; 2 nM in the assay with HeLa. The IC50 in the assay on ACHN turned out to be 4 nM; in the assay on SF-268 it was 580 nM; with XF498, 590 nM; in the assay with MRC5 it was 800 nM. In assay [1], the Activity entry is “Dose-dependent effect”.
On to `COc1cc([C@@H]2c3cc4c(cc3[C@@H](O[C@@H]3O[C@@H]5CO[C@@H](C)O[C@H]5[C@H](O)[C@H]3O)[C@H]3COC(=O)[C@H]23)OCO4)cc(OC)c1O` [ETOPOSIDE], for which the IC50 in the assay on MT4 was determined as 1250 nM; in the assay on HT-29 it was 2500 nM; in the assay on CCRF-CEM it was 1200 nM; in the assay on CCRF-SB it was 100 nM; with MCF7, 1000 nM; with HeLa it was 3000 nM. The IC50 with ACHN amounted to 2150 nM; with SF-268, 3250 nM; in the assay with XF498, 3450 nM; in the assay on MRC5 it was 3900 nM.
On to `CN(C)c1ccc(N2C(=O)NC3(CSC4=C3C(=O)c3ncccc3C4=O)C2=O)cc1` (racemic), for which the IC50 was determined as 15 nM in the assay with MT4; 20 nM with HT-29; 1 nM in the assay with CCRF-CEM; 1 nM in the assay with CCRF-SB; 10 nM with MCF7; 10 nM with HeLa. Also, the IC50 was 90 nM in the assay with ACHN, 950 nM in the assay on SF-268, 800 nM in the assay with XF498 and 1000 nM in the assay on MRC5. Also, the Activity result in [1] is “Dose-dependent effect”.
For the molecule `CCCCCc1ccc(N2C(=O)NC3(CSC4=C3C(=O)c3ncccc3C4=O)C2=O)cc1` (racemic), the IC50 in the assay with MT4 stood at 190 nM; with HT-29, 250 nM; in the assay on CCRF-CEM, 250 nM; in the assay on CCRF-SB, 150 nM; with MCF7 it was 250 nM; in the assay with HeLa, 200 nM. Also, the figures for the IC50 in the assay with ACHN, in the assay on SF-268 and in the assay on XF498 were 250 nM, 520 nM and 830 nM, respectively.
In the case of `O=C1C2=C(C(=O)c3ncccc31)C1(CS2)NC(=O)N(c2ccc(N3CCOCC3)cc2)C1=O` (racemic), the IC50 was found to be 800 nM in the assay on MT4; 750 nM with HT-29; 600 nM with CCRF-CEM; 650 nM in the assay on CCRF-SB; 750 nM with MCF7; 200 nM with HeLa. In addition, the IC50 with ACHN is 140 nM; with SF-268 it was 1980 nM; in the assay on XF498 it was 1700 nM.
With `COc1ccc(N2NC(=O)NC3(CSC4=C3C(=O)c3ncccc3C4=O)C2=O)cc1` (racemic), the IC50 with MT4 was determined as 80 nM; with HT-29, 650 nM; in the assay with CCRF-CEM, 35 nM; in the assay on CCRF-SB, 35 nM; in the assay on MCF7, 230 nM; in the assay with HeLa it was 150 nM. The IC50 with ACHN was found to be 430 nM; in the assay with SF-268, 2850 nM; in the assay on XF498 it was 3800 nM.

The term IC50 denotes the midpoint of a concentration-inhibition curve. The low end stands for higher potency, the high end for lower potency.
